HSF1 inhib: HSF1 inhibition. NIH3T3-HGL HSE-luciferase, MG132-induced, luminescence 8 h; stronger effect = lower value. activity change, negative = inhibition, % at 7.5 µM (by protocol). hit rate 0.77% among 300,000. AID 2098;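 active = more than half of replicate wells show activity change below -50%, luminescence cut by over half; inconclusive = some wells, but at most half, below -50%; inactive = no replicate well below -50%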;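 also: luciferase reports HSF-1 transcriptional activity via heat shock element; 0% = median of DMSO wells and -100% = zero luminescence signal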
T cruzi repl: T. cruzi replication inhibition. T. cruzi beta-gal in NIH3T3, luminescence, 90 h. inhibition, % (concentration not given with the values). hit rate 1.4% among 300,000. AID 1885;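 active = mean inhibition across valid replicates above about 55%, limit read from the data; inconclusive = mean below that limit but half or more replicates reach it; inactive = mean below it, under half of replicates reach it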;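 also: signal also drops with host cell toxicity which is not excluded here; 0% = plate median of DMSO wells and 100% = zero luminescence signal; higher percent means less beta-gal luminescence so fewer parasites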
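System: Mouse NIH/3T3 fibroblasts infected with β-gal-expressing T. cruzi Tulahuen C4 | Quantity: NIH/3T3 cells, 5,000 per well | Reagent: 5000 reporter trypomastigotes per well | Dosing: Compound pinned at 50 nL/well, DMSO | Schedule: 3 h host attachment, then at least 90 h co-culture | Detection: GalScreen luminescence, 60 min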
Hsp70 activator: Hsp70 transcriptional activation, primary screen; HeLa Hsp70 promoter luciferase reporter, luminescence; scaled: vehicle 0, proteasome-inhibitor control 100%; activation, % at 10 µM; hit rate 0.04% among 200,000; AID 1203;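 active = activation above the mean across all tested compounds plus 3 SD, cutoff set per campaign, cut at about 5.5% in these data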;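 also: 100% = MG132 at 30 µM as the positive control and 0% = DMSO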
L major viab: inhibitors of Leishmania major promastigote growth; Leishmania major promastigotes, resazurin fluorescence viability; inhibition, % at 10 µM; hit rate 9% among 200,000; AID 1063; in the data active = inhibition above about 50%;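 also: promastigotes grown with compound for 44 hours at 28 °C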
HSF-1 act: increases HSF-1 driven luciferase reporter signal; NIH3T3-HGL HSF-1 luciferase reporter, MG132, 8 h; 100% = twice DMSO control signal; AID 504408; hit rate 1.7% among 300,000; activation, % at 9 µM;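 active = mean replicate activation of at least 50% with a set share of replicates each reaching 50%; inconclusive = only one of those two conditions met; inactive = mean below 50% and too few replicates reaching it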;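 also: 0% = median of the neutral control wells and 100% = twice that signal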
Numbers without * were called inactive; ? = inconclusive; · = no result given. Many of the other results were omitted from the sample, so hits are more common in it than they were.

SMILES | HSF1 inhib | T cruzi repl | Hsp70 activator | L major viab | HSF-1 act
O=C1/C(=C/c2cccnc2)SC(=NCc2ccccc2)N1Cc1ccccc1 | 0 | 63* | 0 | 32 | -21
CCc1cccc(NC(=O)C2CCN(S(=O)(=O)c3c(C)noc3C)CC2)c1 | 2 | 25 | 0 | 64* | -10
N#Cc1c(-c2cccs2)nc(SCc2ccc(Cl)cc2)[nH]c1=O | -1 | -23 | 0 | -10 | -14
CCCCNC1=CC(=O)C(=O)c2ccccc21 | 2 | 39 | 0 | 100* | 26
Cc1ccc(C)c(NC(=O)CCCCCCCCCCC2COCCO2)c1 (configuration not stated) | 10 | 15 | 0 | -1 | 11
COc1cc2c(cc1OC)CN(C(=O)c1ccc(S(=O)(=O)N(C)c3ccccc3)cc1)CC2 | -3 | 11 | 0 | 99* | -14
Cc1cccc(NC(=S)NC2CCCC2)c1C | -9 | -9 | · | · | -27
COc1ccc(-c2nc(-c3ccccc3)nc(N3CCN(C)CC3)c2C#N)cc1 | -1 | 38 | 0 | 20 | 26
COC(=O)c1ccc(C(=O)OC)c(NC(=O)CSCC(=O)O)c1 | 14 | -27 | · | · | 30
CCOC(=O)c1cc(-c2ccccc2)sc1NC(=O)COC(=O)c1ccc(Cl)c(S(N)(=O)=O)c1 | -4 | 18 | 0 | 91* | 3
COC(=O)c1c(C)[nH]c(C(=O)/C=C/c2cccc(Cl)c2)c1C | 267 | 47 | 0 | 16 | 356*
CCc1nn2c(N3CCOCC3)cc(C)nc2c1-c1ccc(F)cc1 | -3 | 7 | 0 | 4 | -3
COc1ccccc1N1CCN(C(=O)CSc2ncccc2-c2nc3ccccc3[nH]2)CC1 | -21 | 12 | -1 | 50* | -26
CC(C#Cc1ccc2c(c1)COc1c3ccccc3nn1-2)OC(C)(C)C (configuration not stated) | 7 | 3 | · | · | 7
CCN(CCCNC(=O)CCCN1C(=O)COc2ccc(C)cc21)c1cccc(C)c1 | 68 | 20 | 0 | 16 | 101*
OCC1(CCOc2ccccc2)CCN(C2Cc3ccccc3C2)CC1 | -4 | 12 | 0 | 88* | 19
Cc1ccc(CNc2nc(-c3cccnc3)nc3ccccc23)cc1 | 14 | ? | · | · | 22
COc1ccc(C)cc1-n1nnnc1SCc1nc2ccccc2s1 | 1 | 1 | 0 | 83* | 9
CCc1nnc(NC(=O)CCN(c2cc(C)cc(C)c2)S(=O)(=O)c2ccc(Cl)cc2)s1 | 1 | -3 | 0 | 79* | 3
S=C(NN=C(C1CC1)C1CC1)Nc1ccccc1 | -10 | -9 | 0 | 67* | -6
Cc1ccc(C2C(C#N)=C(N)Oc3cc(N)ccc32)cc1 (configuration not stated) | 2 | 2 | · | · | 4
CNC(=O)NCC12CC3CC(CC(C3)C1)C2 | -5 | 4 | 0 | -2 | -22
CC(C)(C)NC(=O)CSc1nc2cccnc2n1C1CCCCC1 | -3 | 10 | · | · | 3
O=C(NCC1COc2ccccc2O1)c1ccc(NC(=O)c2ccco2)cc1 (configuration not stated) | 0 | 8 | 0 | 55* | 10
N#CC(c1nc2ccccc2nc1OCCO)S(=O)(=O)c1ccccc1 (configuration not stated) | -6 | -9 | · | · | -2
SMILES | HSF1 inhib | T cruzi repl | Hsp70 activator | L major viab | HSF-1 act
CC(C)(C)C(=O)NCCN1C(=O)S/C(=C\c2ccc([N+](=O)[O-])cc2)C1=O | -6 | 24 | 0 | 57* | 7
COc1ccc(NC(=O)C(NC(=O)c2ccc(C)cc2)c2ccccc2)cc1 (configuration not stated) | 0 | 4 | · | · | 12
Cc1c(C(=O)Nc2ccc(-c3nnc4n3CCCCC4)cc2)oc2c1ccc1ccccc12 | 9 | 56* | 0 | 33 | 14
CCOC(=O)C1CCN(C(=O)CCc2nnc3ccc(N4CCC(C)CC4)nn23)CC1 | 0 | -22 | · | · | -1
Cc1ccc(S(=O)OCC(=O)Nc2cc(Cl)ccc2N2CCOCC2)cc1 (configuration not stated) | -2 | 0 | 0 | 99* | -26
O=C1NC(=S)N/C1=C\c1cccnc1 | -21 | 2 | · | · | -19
CCCCn1c(-c2ccccc2)cnc1SCC(=O)NCCc1ccc(OC)c(OC)c1 | -14 | 38 | 0 | 66* | -26
CCc1ccccc1NCC(=O)Nc1ccc(Cl)c(C(F)(F)F)c1 | 26 | -1 | 0 | 49 | 58*
CCCCN(C(=O)c1ccc([N+](=O)[O-])s1)c1c(N)n(CC(C)C)c(=O)[nH]c1=O | -2 | 8 | · | · | 10
CC(C(=O)O)N1C(=O)C2C3CC(C2C1=O)C1C(c2ccccc2)c2sc(=O)[nH]c2SC31 (configuration not stated) | -3 | -4 | 0 | -6 | -5
Cc1oc2ccc(O)c(CN3CCOCC3)c2c1C(=O)c1ccc(Cl)cc1 | -3 | 0 | 0 | 52* | 6
O=c1c2ccccc2nc(SCc2nc(-c3ccccc3)no2)n1-c1ccc(F)cc1 | · | · | 0 | 87* | ·
COc1ccccc1N1CCN(C(CNC(=O)c2ccc3c(c2)OCO3)c2cccnc2)CC1 (configuration not stated) | 0 | 50 | 0 | 94* | 15
O=C1c2ccccc2S(=O)(=O)N1CC1CC(c2ccccc2)=NO1 (configuration not stated) | · | 6 | 0 | 2 | ·
O=C(CNC(=S)N(Cc1ccccc1)Cc1cccnc1)NC1CCCCC1 | 3 | 64* | 0 | 21 | 14
CC(=O)NC(Cc1cccc(C)c1)C(=O)NC1CCN(S(=O)(=O)c2ccccc2)CC1 (configuration not stated) | 1 | -4 | · | · | 5
Cc1ccc(S(=O)(=O)NCCN2CCOCC2)c(C)c1C | -9 | 2 | 0 | 8 | 5
O=C(NC1CC2CCCC(C1)N2Cc1ccco1)NC12CC3CC(CC(C3)C1)C2 (configuration not stated) | -7 | 27 | 0 | 89* | 2
O=C(CCN1CCN(c2ccccc2)CC1)N/N=C/c1ccccc1O | -1 | 7 | 0 | 98* | 12
CS(=O)(=O)Nc1ccc2[nH]c(=O)[nH]c2c1 | 1 | -3 | 0 | -5 | 2
CNCCCOc1cc(C)cc(C)c1C | -8 | 14 | 0 | 7 | 11
O=C(CN(Cc1cccs1)S(=O)(=O)c1ccc(S(=O)(=O)NC2CCCCC2)cc1)Nc1ccccc1 | 6 | 57* | 0 | 41 | 42
CCOC(=O)N1CCN(C(=O)C2CCN(S(=O)(=O)c3cc(Cl)ccc3Cl)CC2)CC1 | 4 | 1 | 0 | 99* | 14
CCN(CC)S(=O)(=O)c1ccc(C)c(NC(=O)CN2CCN(Cc3ccccc3)CC2)c1 | -2 | 38 | · | · | -5
OCCCN1CCN(CCOc2ccccc2-c2ccccc2)CC1 | -7 | -4 | 0 | 1 | 2
CCOC(=O)c1nnsc1N | -2 | -6 | · | · | -1
Nc1c(C(=O)NC2CCCCC2)nsc1C(=O)OCC(=O)NC1CCCCC1 | -6 | 4 | 0 | -4 | 22
CCCCCNC(=O)c1ccc2c(=O)n(CCCOCC)c(=S)[nH]c2c1 | -2 | 0 | 0 | 11 | 9
CCc1noc(C)c1C(=O)Nc1ccc(S(=O)(=O)N2CCC(C)CC2)cc1 | 2 | 18 | · | · | -2
O=C(O)c1c(C(=O)O)c(-c2ccc(Br)cc2)n2c1CSC2 | -2 | -21 | · | · | 9
